SMILES strings stand for the structures. In brackets after ≈: the same amount, converted by molar mass.

Consider 5 compounds from ChEMBL document CHEMBL1121782, “New monofunctional reagents for DNA as possible agents for the photochemotherapy of psoriasis: derivatives of 4,5'-dimethylangelicin” (J Med Chem, 1981).

The species entered for data set [1] is Mus musculus. Put plainly: Compound was evaluated for its ability to inhibit RNA synthesis in Ehrlich ascites tumor cells by irradiation (365 nM),. It is filed as functional. The procedure, abridged: (§1)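 Ehrlich ascites tumor cells in Hank's solution (2 × 10^7 cells/mL) irradiated on ice with 1.9 × 10^-5 M compound, Philips HPW 125 lamp at 20 cm (2.02 × 10^16 quanta/s incident). 2 × 10^6 cells then pulsed 15 min at 37 °C with 1 μCi [3H]thymidine (DNA) or [3H]uridine (RNA). Acid-insoluble counts taken as % of untreated cells. D50 is the UV-A dose giving 50% inhibition. Each dose run at least in duplicate.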

The nature of data set [2]: Specific radioactivity of the compound. The data set is classed as ADME.
For data set [3], the system named is Nucleic Acid. Put plainly: The compound was tested for its ability to bind to calf thymus DNA. The data set is classed as nucleic-acid assay. Particulars: Bos taurus. The procedure, abridged:
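Calf thymus DNA (hypochromicity over 40%) in water with 1.5 × 10-2 M NaCl and 1 × 10^-3 M EDTA, no irradiation. Ground-state binding by equilibrium dialysis or fluorimetric titration. r (ligand bound per nucleotide) and c (free ligand, mol/L) plotted per Scatchard. Intrinsic constant K and site size n fitted iteratively to McGhee–von Hippel by least squares until both changed by less than 1%.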

For data set [4], the species on record is Mus musculus. Put plainly: compound was evaluated for its ability to inhibit DNA synthesis in Ehrlich ascites tumor cells by irradiation (365 nM). The data set is classed as functional. The method, boiled down:
as §1

Data set [5] can be described thus: Water solubility of the compound. It is filed as ADME. Particulars: for S: buffer; for solubility: water, read-out: S.
The species entered for data set [6] is Mus musculus. The data set is described as follows: Compound was evaluated for its ability to inhibit DNA synthesis in Ehrlich ascites tumor cells by irradiation (365 nM). The data set is classed as functional. The method, boiled down:
(§2)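 Ehrlich ascites tumour cells in Hank's solution (2 × 10^7 cells/mL) irradiated on ice with UV-A (Philips HPW 125, 20 cm; 2.02 × 10^16 quanta/s on whole sample) with 1.9 × 10^-5 M compound. Then 2 × 10^6 cells incubated 15 min at 37 °C with 1 μCi [3H]thymidine (DNA) or [3H]uridine (RNA). TCA-insoluble counts as % of untreated; D50 = UV dose giving 50% inhibition; doses ≥duplicate.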

Data set [7] is filed under the species Mus musculus. The data set is described as follows: Compound was evaluated for its ability to inhibit RNA synthesis in Ehrlich ascites tumor cells by irradiation (365 nM). The data set is classed as functional. The procedure, abridged:
as §2

Regarding `Cc1oc2ccc3c(C)cc(=O)oc3c2c1CN.Cl`, in data set [1], the D50 came out at 100 quanta*10e-18. The Specific radioactivity in data set [2] came out at 0.13 Ci/M. Also, the K in data set [3] was found to be 16300. The D50 in data set [4] came out at 100 quanta*10e-18. Further, in data set [5], the S is listed as greater than 0.004 M l-1 and the solubility was greater than 1000 µg/mL.

Consider `COCc1c(C)oc2ccc3c(C)cc(=O)oc3c12`, for which the D50 in data set [1] is 13.8 quanta*10e-18. In addition, the Specific radioactivity in data set [2] is on record as 0.21 Ci/M. This compound showed a K in data set [3] of 700. This compound also gave a D50 in data set [4] of 22.7 quanta*10e-18. Also, in data set [5], the S amounted to 0.000056 M l-1 and the solubility was 15.3 µg/mL (≈ 59.2 µM).

Regarding `Cc1cc2c(ccc3c(C)cc(=O)oc32)o1`, in data set [1], the D50 is given as 13.5 quanta*10e-18. Moreover, the Specific radioactivity in data set [2] was 5.11 Ci/M. In addition, the K in data set [3] came to 1400. In addition, the D50 in data set [4] came to 10.8 quanta*10e-18. Further, in data set [5], the S was 3.7e-05 M l-1 and the solubility turned out to be 8 µg/mL (≈ 37.3 µM).

`O=c1ccc2ccc3occc3c2o1` [ANGELICIN]: the Specific radioactivity in data set [2] turned out to be 1.59 Ci/M. The D50 was determined as 25 quanta*10e-18 in data set [6] and 23.3 quanta*10e-18 in data set [7].

As for `Cc1oc2ccc3c(C)cc(=O)oc3c2c1CO`, the D50 in data set [1] is reported as 13.8 quanta*10e-18. In addition, the Specific radioactivity in data set [2] came to 0.13 Ci/M. Further, the K in data set [3] was 1250. The compound also yielded a D50 in data set [4] of 9.2 quanta*10e-18. Besides, in data set [5], the S turned out to be 0.00007 M l-1 and the solubility came to 17.1 µg/mL (≈ 70 µM).
